Reference: ChEMBL document CHEMBL1152615, “Cytosporones, coumarins, and an alkaloid from the endophytic fungus Pestalotiopsis sp. isolated from the Chinese mangrove plant Rhizophoramucronata” (Bioorg Med Chem, 2009)
Active and inactive are the calls of the source.

Experiments:
Type in all cases: functional, cell-based
PC-12 = assay: Cytotoxicity against rat PC12 cells
Procedure, shortened: (§1)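 MTT assay. Cells kept in RPMI-1640 with Na-carbonate (pH 7.2) plus 10% FCS, at 37 °C under humidified 5% CO2/95% air. Seeded at 1500 cells/mL and exposed for 72 h to compounds in DMSO at several concentrations, with an initial test concentration of 10 µg/mL. MTT added for 3 h, then DMSO for 1 h to lyse cells; absorbance read at 595 nm. Negative control was medium with 0.1% EGMME/DMSO.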

L5178Y = assay: Cytotoxicity against mouse L5178Y cells; procedure, shortened: as §1
HeLa = assay: Cytotoxicity against human HeLa cells; procedure, shortened: as §1

Measured: Activity

COc1cc(O)c2oc(=O)c(CC(O)CO)cc2c1 (centres undefined)
inactive: all assays above

CC(O)CCCCCC1OC(=O)Cc2cc(O)cc(O)c21 (centres undefined)
inactive: all assays above

COC(=O)Cc1cc(O)cc(O)c1C(=O)CCCCCC(C)O (centres undefined)
inactive: all assays above

COc1cc(O)cc2cc(CO)c(=O)oc12
inactive: all assays above

COc1cc(OC)c2oc(=O)c(CC(O)CO)cc2c1 (centres undefined)
inactive: all assays above

CC(=O)OC(C)CCCCCC1OC(=O)Cc2cc(O)cc(O)c21 (centres undefined)
inactive: all assays above

COc1cc(OC)c2oc(=O)c(CO)cc2c1
inactive: all assays above

CC(=O)OCCCCCCCC1OC(=O)Cc2cc(O)cc(O)c21 (centres undefined)
inactive: all assays above

COc1cc(OC)c2oc(=O)c(CC(C)O)cc2c1 (centres undefined)
inactive: all assays above

COc1cc(OC)c2oc(=O)c(C(O)C(C)O)cc2c1 (centres undefined)
inactive: all assays above

CCCCCCCC1OC(=O)Cc2cc(O)cc(O)c21 (centres undefined)
inactive: all assays above

CCOC(=O)Cc1cc(O)cc(O)c1C(=O)CCCCCC(C)O (centres undefined)
inactive: all assays above

CCCCCCCC(=O)c1c(O)cc(O)cc1CC(=O)OC
inactive: all assays above
